Source: PubChem BioAssay
MrgX1 agonist = activates human MrgX1 receptor signaling; actives 0.44% (n = 310,000); Q96LB2; B-score at 10 µM; AID 588627; MrgX1-HEK293 cells, Fluo-4 calcium fluorescence, agonist mode; hits give high values;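 active = calcium response B-score plate-corrected fluorescence ratio at least 3 library SD, with starting fluorescence B-score inside 5 SD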
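Material: MrgX1-expressing HEK293 cells / Dosing: compound as first of three additions / Incubation: overnight seeding, then 1 h dark dye loading / Signal: Fluo-4 NW calcium fluorescence / Evaluation: B-scored fluorescence response ratio / Benchmarks: positive and negative control wells on each plate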
MrgX1 antagonist = blocks BAM8-22 activation of human MrgX1 receptor | Q96LB2 | MRGX1-HEK293 calcium flux, Fluo-4, BAM8-22 antagonism; hits give low values | B-score at 10 µM | actives 1.3% (n = 310,000) | AID 588676;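 active = calcium-response B-score plate-corrected more than 3 library SD below zero, starting fluorescence within 5 deviations, no agonist response on first addition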;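 also: peak minus trough fluorescence over baseline after final BAM8-22 challenge near maximal dose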
RGS4 block = human RGS4 inhibition; HEK293 M3R/RGS4 inducible, Fluo-4 calcium flux; hits give high values; triggered by carbachol at its EC20; B-score at 10 µM; actives 0.45% (n = 310,000); AID 463165;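 active = B-score, a plate-corrected calcium signal, over three deviations above library mean, with baseline fluorescence within five deviations of library mean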;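 also: RGS4 expression induced by doxycycline in cells with stable M3 receptor; B-score is computed from the integrated fluorescence ratio over baseline after carbachol; higher B-score means a larger calcium signal and so more RGS4 inhibition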
Target sequence (P49798 whole entry, looked up): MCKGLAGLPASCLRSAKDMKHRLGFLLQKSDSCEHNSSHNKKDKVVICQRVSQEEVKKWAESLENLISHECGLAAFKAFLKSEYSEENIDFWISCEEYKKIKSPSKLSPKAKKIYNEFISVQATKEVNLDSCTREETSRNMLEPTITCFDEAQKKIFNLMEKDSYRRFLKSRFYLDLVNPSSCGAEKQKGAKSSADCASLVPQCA
RGS4 act = potentiators or activators of RGS4. AID 463111. HEK293 M3R/inducible RGS4, carbachol calcium flux Fluo4; hits give low values. actives 0.92% (n = 310,000). B-score at 10 µM;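 active = B-score of the integrated calcium signal more than 4 SD below the library mean, with starting fluorescence not abnormally high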;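 also: negative B-score means reduced calcium response which marks RGS4 activation or potentiation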
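Assay system: Inducible-RGS4 HEK293 cells carrying M3 receptor | Schedule: Compound preincubation 20 min at room temperature before agonist | Signal: Kinetic calcium fluorescence imaging with Fluo4-AM dye, 2 µM | Read-out basis: B score from integrated fluorescence ratio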
MrgX1 PAM = allosterically activates human MrgX1 receptor signaling | Q96LB2 | MrgX1-HEK293, Fluo-4 calcium flux, FDSS; hits give high values | B-score at 10 µM | actives 0.63% (n = 310,000) | AID 588675;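 active = plate-corrected calcium response at least 3 library SD above typical, normal starting fluorescence, not activating the receptor alone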;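 also: compound read alongside a low EC10 to EC30 dose of BAM8-22 agonist; peak minus trough fluorescence over baseline measured at the second addition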
Each line names hits and unclear results; the compound was inactive in the other large screens; ! = a repeat was not active. Compounds with a hit are over-represented: about 3.5% of the library has one in this group of screens.

O=C(NCc1ccco1)c1sc(=S)n2c1[nH]c(=O)c1ccccc12	MrgX1 agonist 57
CCc1cc(C(=O)OC)c(NC(=O)CN2CCN(C(=O)C3CCCO3)CC2)s1 (stereo not given)	none
CC1CC(=O)c2c(cc3c(-c4c(O)cc(O)c5c(O)c6c(cc45)OC(C)CC6=O)c(O)cc(O)c3c2O)O1 (stereo not given)	MrgX1 antagonist -6.8
COc1ccc(/C=C2/C(=N)N3N=C(CC(=O)N4CCCC4)SC3=NC2=O)cc1OC	none
COc1ccc(-c2cn[nH]c2-c2ccc(O)cc2O)cc1	none
CCOC(=O)c1cc2sc(C)cc2n1CC(=O)N(CC)CC	none
Cc1ccc(-c2nnc(NC3CCCC3)s2)cc1	none
COc1ccccc1CNC(=O)C1(c2ccc(Cl)cc2)CC1	none
CCS(=O)(=O)C1=NSC2=NC(=O)/C(=C\c3ccc(OC(=O)c4ccco4)cc3)C(=N)N21	MrgX1 PAM 18.7
O=C(Nc1cc2c3c(c1)C1CCCC1CN3CC1CCCC21)c1ccccc1 (stereo not given)	MrgX1 antagonist -12.6, RGS4 act -9.78
Cc1ccc([C@@H]2CC=C(C(=O)O)[C@H](c3ccccc3F)N2S(=O)(=O)c2ccc(C)cc2)cc1	MrgX1 PAM 8.9 (no result: RGS4 block, RGS4 act)
CC(=O)Nc1ccc(-n2c(=O)c3ccccc3c3ccccc3c2=O)cc1	none
CCC(C)(C)c1ccc(OCCCC[n+]2cccc(C)c2C)c(C(C)(C)CC)c1	MrgX1 antagonist -5.34
O=c1c2cc(Cl)ccc2nc(-c2ccccc2)n1O	none
COc1ccc(Nc2nc(N)c([N+](=O)[O-])c(NC3CCCCC3)n2)cc1	RGS4 act -9.4
O=C(c1ccc2c(=O)n(Cc3ccccc3Cl)c(=S)[nH]c2c1)N1CCCC1	none
O=C(COC(=O)c1cc(-c2cccs2)nc2ccccc12)NC1CCS(=O)(=O)C1 (stereo not given)	none
COc1cc(/C=C2/C(=N)N3N=C(CC(=O)N4CCOCC4)SC3=NC2=O)ccc1OCc1ccc(F)cc1	MrgX1 PAM 16
CCc1ccc2nc(N(CCCN(C)C)C(=O)c3ccc(S(=O)(=O)N4CCCC4)cc3)sc2c1	RGS4 act -11
N#Cc1ccc(C(=O)NCC(c2ccco2)N2CCCC2)cc1 (stereo not given)	none
O=C(Nc1cccc(-c2csc(Nc3ccccc3)n2)c1)c1ccccc1	RGS4 act -7.3
COc1cc([N+](=O)[O-])cc(/C=N/NC(=O)c2cc(-c3ccccc3)nc3ccccc23)c1O	MrgX1 PAM 10
C/C(=N\NC(=O)COc1ccc(C)cc1[N+](=O)[O-])c1cccs1	MrgX1 antagonist -6.52
COc1ccc(O)c(/C=C2/SC(=S)N(Cc3ccccc3)C2=O)c1	MrgX1 antagonist -5.1
CCOC(=O)c1sc2cc([N+](=O)[O-])cc(SCC(=O)OC)c2c1N	MrgX1 antagonist -5.72
CN1CCN(C2=C(NS(=O)(=O)c3cccs3)C(=O)c3ccccc3C2=O)CC1	none
Cc1cccc2cc(C(c3nnnn3CC3CCCO3)N3CCc4ccccc4C3)c(=O)[nH]c12 (stereo not given)	MrgX1 antagonist -5.1 (no result: RGS4 block, RGS4 act)
CCOC(=O)c1c(NC(=S)NNS(=O)(=O)c2ccc(Br)cc2)sc2c1CCCCC2	none
CC1=C(C(=O)c2ccccc2)C(c2ccc(O)cc2)NC(=S)N1 (stereo not given)	none
CCC(C)(C)c1ccc(OCCCC[n+]2ccc(C)cc2)c(C(C)(C)CC)c1	RGS4 act -9.27
COc1ccc(CCNC(=O)Cn2nnc3ccccc3c2=O)cc1	none
COc1ccc(OC)c2c(C)cc(C)nc12	none
O=C(CCc1nnc(CCCCc2ccccc2)o1)NCCN1CCOC1=O	MrgX1 antagonist -5.3
O=C1c2ccccc2-c2cccc(NS(=O)(=O)c3ccc(C(F)(F)F)cc3)c21	RGS4 act -7
COc1ccc(CCNc2oc(COc3ccc(Br)cc3)nc2C#N)cc1OC	RGS4 act -7.5
COc1ccccc1OC(C)C(=O)Nc1nc(-c2ccc(S(=O)(=O)N3CCOCC3)cc2)cs1 (stereo not given)	none
O=C(c1cccs1)N1CCc2c([nH]c3ccccc23)C1c1ccccn1 (stereo not given)	none
COc1ccc2c(c1)c(=O)c(C(=O)c1ccc(C)cc1)cn2CC(=O)Nc1ccc(F)cc1	none
O=C(COCc1cc(-c2ccc3c(c2)OCO3)on1)N1CCN(c2cccc(C(F)(F)F)c2)CC1	none
